# Results: ChEMBL document CHEMBL1641576, “Development of a new class of benzoylpyrrole-based PPARα/γ activators” (Bioorg Med Chem Lett, 2011)
# The source made the active and inactive calls. No cut-off for these calls is given here.
# What was measured:
# Homo sapiens = species: Homo sapiens; experiment: Selectivity ratio, ratio of EC50 for human PPARalpha ligand binding domain to EC50 for human PPARgamma ligand binding domain
# [1] = molecular target: T1, Peroxisome proliferator-activated receptor alpha (Homo sapiens) (UniProt Q07869); experiment: Agonist activity at human PPARalpha ligand binding domain expressed in COS-1 cells co-transfected with Gal4 by luciferase reporter gene assay relative to fenofibric acid; assay type: cell-based
# T1 sequence (whole entry): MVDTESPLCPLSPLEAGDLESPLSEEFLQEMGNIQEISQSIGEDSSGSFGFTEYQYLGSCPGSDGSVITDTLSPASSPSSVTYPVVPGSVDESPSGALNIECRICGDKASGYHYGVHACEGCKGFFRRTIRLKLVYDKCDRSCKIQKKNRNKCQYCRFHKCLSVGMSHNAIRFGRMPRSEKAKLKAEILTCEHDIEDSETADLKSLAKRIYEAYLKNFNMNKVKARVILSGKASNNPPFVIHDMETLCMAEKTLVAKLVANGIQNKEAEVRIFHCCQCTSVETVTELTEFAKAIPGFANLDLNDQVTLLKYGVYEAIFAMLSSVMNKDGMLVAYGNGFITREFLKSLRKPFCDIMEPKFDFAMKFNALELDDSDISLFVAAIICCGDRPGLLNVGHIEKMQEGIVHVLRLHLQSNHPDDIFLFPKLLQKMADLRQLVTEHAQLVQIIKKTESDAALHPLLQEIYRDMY
# [2] = molecular target: T2, Peroxisome proliferator-activated receptor gamma (Homo sapiens) (UniProt P37231); experiment: Agonist activity at human PPARgamma ligand binding domain expressed in COS-1 cells co-transfected with Gal4 by luciferase reporter gene assay relative to pioglitazone; assay type: cell-based
# T2 sequence (whole entry): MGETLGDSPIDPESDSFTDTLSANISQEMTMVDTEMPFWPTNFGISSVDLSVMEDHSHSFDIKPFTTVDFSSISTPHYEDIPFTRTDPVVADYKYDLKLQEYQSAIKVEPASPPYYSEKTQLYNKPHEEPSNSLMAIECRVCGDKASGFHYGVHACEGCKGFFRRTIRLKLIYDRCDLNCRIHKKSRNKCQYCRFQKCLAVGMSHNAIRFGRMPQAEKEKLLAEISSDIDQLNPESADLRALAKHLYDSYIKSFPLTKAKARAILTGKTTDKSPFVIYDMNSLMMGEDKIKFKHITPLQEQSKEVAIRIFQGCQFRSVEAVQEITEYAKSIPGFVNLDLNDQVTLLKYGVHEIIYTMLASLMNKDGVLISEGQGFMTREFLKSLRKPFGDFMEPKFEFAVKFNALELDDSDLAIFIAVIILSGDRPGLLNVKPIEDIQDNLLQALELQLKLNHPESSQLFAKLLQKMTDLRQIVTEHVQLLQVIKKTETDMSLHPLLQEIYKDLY
# [3] = molecular target: T3, Peroxisome proliferator-activated receptor alpha (Homo sapiens, UniProt Q07869); experiment: Agonist activity at human PPARalpha ligand binding domain expressed in COS-1 cells co-transfected with Gal4 by luciferase reporter gene assay; assay type: cell-based
# T3 sequence (Q07869 whole entry): T1 sequence (whole entry)
# Summary of the method: (§1)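 COS-1 cells were seeded at 5 × 10⁴ cells/well and grown about 24 h at 37 °C under 5% CO₂ in DMEM with 10% charcoal-treated FCS. They were lipofected with a GAL4–PPAR ligand-binding-domain fusion plasmid plus a GAL4-responsive luciferase reporter. Medium was replaced at 4 h with medium containing compound; no-drug controls received 0.1% DMSO final. Cells were lysed after 24 h and luciferase was read. Results are reported as fold induction and EC50.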
# [4] = molecular target: T1, Peroxisome proliferator-activated receptor alpha (Homo sapiens); experiment: Agonist activity at human PPARalpha ligand binding domain expressed in COS-1 cells co-transfected with Gal4 at 10 uM by luciferase reporter gene assay relative to control; assay type: cell-based; summary of the method: as §1
# [5] = molecular target: T4, Peroxisome proliferator-activated receptor gamma (Homo sapiens, UniProt P37231); experiment: Agonist activity at human PPARgamma ligand binding domain expressed in COS-1 cells co-transfected with Gal4 by luciferase reporter gene assay; assay type: cell-based
# T4 sequence (P37231 whole entry): T2 sequence (whole entry)
# Mus musculus [6] = experiment: Toxicity in db/db mouse assessed as effect on food intake at 141 mg/kg administered with chow diet ad for 14 days; assay type: organism-based; design: dose 141 mg/kg; settings: in vivo, po, 336 h
# Summary of the method: (§2)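 […] male db/db mice were randomised into four groups and dosed for 14 days through drug admixed in rodent chow; controls received plain chow. Blood glucose, body weight and food intake were monitored. Values are means of 6 animals/group, compared with vehicle by Dunnett's or Student's test.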
# [7] = AUC in rat at 1 mg/kg, iv; assay type: ADME, organism-based; design: dose 1 mg/kg, route intravenous; settings: plasma
# Summary of the method: (§3)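 Single intravenous dose of the sodium salt given to rats. Plasma concentrations followed to derive AUC, half-life, plasma clearance and steady-state distribution volume.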
# [8] = Clearance in rat at 1 mg/kg, iv; assay type: ADME, organism-based; design: dose 1 mg/kg, route intravenous; settings: in vivo; summary of the method: as §3
# [9] = Cmax in rat at 10 mg/kg, po; assay type: ADME, organism-based; design: dose 10 mg/kg, route oral; settings: in vivo
# Summary of the method: (§4)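 Single oral dose of the sodium salt given to rats. Plasma profile used to derive AUC, Cmax, Tmax and bioavailability.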
# [10] = AUC in rat at 10 mg/kg, po; assay type: ADME, organism-based; design: dose 10 mg/kg, route oral; settings: plasma; summary of the method: as §4
# Mus musculus [11] = experiment: Toxicity in db/db mouse assessed as effect on food intake at 15 mg/kg administered with chow diet ad for 14 days; assay type: organism-based; design: dose 15 mg/kg; settings: in vivo, po, 336 h; summary of the method: as §2
# Mus musculus [12] = experiment: Toxicity in db/db mouse assessed as increase of body weight at 141 mg/kg administered with chow diet ad for 14 days; assay type: organism-based; design: dose 141 mg/kg; settings: in vivo, po, 336 h; summary of the method: as §2
# [13] = Oral bioavailability in rat at 10 mg/kg; assay type: ADME, organism-based; settings: in vivo; summary of the method: as §4
# [14] = Tmax in rat at 10 mg/kg, po; assay type: ADME, organism-based; design: dose 10 mg/kg, route oral; settings: in vivo; summary of the method: as §4
# Mus musculus [15] = experiment: Toxicity in db/db mouse assessed as increase of body weight at 15 mg/kg administered with chow diet ad for 14 days; assay type: organism-based; design: dose 15 mg/kg; settings: in vivo, po, 336 h; summary of the method: as §2
# [16] = Half life in rat at 1 mg/kg, iv; assay type: ADME, organism-based; design: dose 1 mg/kg, route intravenous; settings: in vivo; summary of the method: as §3
# [17] = Volume of distribution at steady state in rat at 1 mg/kg, iv; assay type: ADME, organism-based; design: dose 1 mg/kg, route intravenous; settings: in vivo, read-out: Vdss; summary of the method: as §3
# Mus musculus [18] = experiment: Toxicity in db/db mouse assessed as increase of body weight at 41 mg/kg administered with chow diet ad for 14 days; assay type: organism-based; design: dose 41 mg/kg; settings: in vivo, po, 336 h; summary of the method: as §2
# Mus musculus [19] = experiment: Toxicity in db/db mouse assessed as effect on food intake at 41 mg/kg administered with chow diet ad for 14 days; assay type: organism-based; design: dose 41 mg/kg; settings: in vivo, po, 336 h; summary of the method: as §2
# Mus musculus [20] = experiment: Antidiabetic activity in db/db mouse assessed as reduction of blood glucose level at 41 mg/kg administered with chow diet ad for 14 days; assay type: functional, organism-based; design: dose 41 mg/kg; summary of the method: as §2
# Mus musculus [21] = experiment: Antidiabetic activity in db/db mouse assessed as reduction of blood glucose level at 141 mg/kg administered with chow diet ad for 14 days; assay type: functional, organism-based; design: dose 141 mg/kg; summary of the method: as §2
# [22] = molecular target: T5, Peroxisome proliferator-activated receptor alpha (Mus musculus) (UniProt P23204); experiment: Agonist activity at mouse PPARalpha ligand binding domain expressed in COS-1 cells co-transfected with Gal4 by luciferase reporter gene assay relative to fenofibric acid; assay type: cell-based
# T5 sequence (whole entry): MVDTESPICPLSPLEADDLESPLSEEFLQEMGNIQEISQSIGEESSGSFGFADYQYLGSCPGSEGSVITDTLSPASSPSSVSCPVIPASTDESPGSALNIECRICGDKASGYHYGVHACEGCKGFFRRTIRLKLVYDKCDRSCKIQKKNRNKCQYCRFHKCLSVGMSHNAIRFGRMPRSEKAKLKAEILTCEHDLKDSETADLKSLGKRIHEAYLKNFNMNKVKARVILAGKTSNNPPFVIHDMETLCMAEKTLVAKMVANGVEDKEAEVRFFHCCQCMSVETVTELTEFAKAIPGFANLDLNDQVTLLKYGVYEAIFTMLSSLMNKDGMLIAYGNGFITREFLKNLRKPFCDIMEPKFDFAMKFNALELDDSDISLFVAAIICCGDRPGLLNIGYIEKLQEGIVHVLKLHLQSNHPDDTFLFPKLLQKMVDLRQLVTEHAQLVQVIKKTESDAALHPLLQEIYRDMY
# [23] = molecular target: T6, Peroxisome proliferator-activated receptor alpha (Mus musculus, UniProt P23204); experiment: Agonist activity at mouse PPARalpha ligand binding domain expressed in COS-1 cells co-transfected with Gal4 by luciferase reporter gene assay; assay type: cell-based; summary of the method: as §1
# T6 sequence (P23204 whole entry): T5 sequence (whole entry)
smiles,measurement,setting,value
COc1ccc(C(=O)c2cccn2C/C=C/c2cccc(CC(=O)O)c2)cc1,Ratio EC50,Homo sapiens,11
same,Emax,[1],43%
same,Emax,[2],37%
same,EC50,[3],21 µM
same,fold change (FC),[4],1.6
same,EC50,[5],2 µM
CC(C)(Oc1ccc(C(=O)c2ccc(Cl)cc2)cc1)C(=O)O [FENOFIBRIC ACID],EC50,[3],12 µM
same,fold change (FC),[4],5.6
Cc1ccc(C(=O)c2cccn2C/C=C/c2cccc(OCC(=O)[O-])c2)cc1.[Na+],Activity,Mus musculus [6],Non-toxic
same,AUC,[7],14000 ng·h/mL
same,clearance,[8],1.2 mL/min/kg
same,Cmax,[9],4300 ng/mL
same,AUC,[10],59000 ng·h/mL
same,Activity,Mus musculus [11],Non-toxic
same,Activity,Mus musculus [12],Non-toxic
same,bioavailability,[13],42%
same,Tmax,[14],4 h
same,Activity,Mus musculus [15],Non-toxic
same,half-life,[16],3.2 h
same,Vd,[17],0.3 L/kg
Cc1ccccc1C(=O)c1cccn1C/C=C/c1cccc(OCC(=O)O)c1,fold change (FC),[4],1.1
COc1ccc(C(=O)c2cccn2C/C=C/c2cccc(OCC(=O)O)c2)cc1,Ratio EC50,Homo sapiens,1.9
same,Emax,[1],42%
same,Emax,[2],16%
same,EC50,[3],3.7 µM
same,fold change (FC),[4],5.8
same,EC50,[5],1.9 µM
CCc1ccc(CCOc2ccc(CC3SC(=O)NC3=O)cc2)nc1 (stereo unspecified) [PIOGLITAZONE],Activity,Mus musculus [18],Toxic
same,Activity,Mus musculus [19],Toxic
same,Activity,Mus musculus [20],Active
COc1ccc(C(=O)c2cccn2C/C=C/c2ccc(OCC(=O)O)cc2)cc1,fold change (FC),[4],3.5
COc1ccccc1C(=O)c1cccn1C/C=C/c1cccc(OCC(=O)O)c1,fold change (FC),[4],0.9
COc1ccc(C(=O)c2cccn2C/C=C/c2ccccc2CC(=O)O)cc1,fold change (FC),[4],1
Cc1cccc(C(=O)c2cccn2C/C=C/c2cccc(OCC(=O)O)c2)c1,fold change (FC),[4],1.9
Cc1ccc(C(=O)c2cccn2C/C=C/c2cccc(OCC(=O)O)c2)cc1 [listing 1 of 2 here],Ratio EC50,Homo sapiens,1.5
same,Activity,Mus musculus [21],Active
same,Emax,[1],37%
same,Emax,[2],17%
same,Emax,[22],25%
same,fold change (FC),[4],5.2
COc1ccc(C(=O)c2cccn2C/C=C/c2ccc(CC(=O)O)cc2)cc1,fold change (FC),[4],0.8
COc1ccc(C(=O)c2cc(C)cn2C/C=C/c2ccc(Cl)cc2C(=O)NS(C)(=O)=O)cc1,Ratio EC50,Homo sapiens,> 7.5
same,Emax,[2],19%
same,EC50,[3],> 90 µM
same,fold change (FC),[4],0.9
same,EC50,[5],12 µM
Cc1ccc(C(=O)c2cccn2C/C=C/c2cccc(OCC(=O)O)c2)cc1 [listing 2 of 2 here],EC50,[23],4.9 µM
same,EC50,[3],1.8 µM
same,EC50,[5],1.2 µM
COc1cccc(C(=O)c2cccn2C/C=C/c2cccc(OCC(=O)O)c2)c1,fold change (FC),[4],1.4
COc1ccc(C(=O)c2cccn2C/C=C/c2ccccc2OCC(=O)O)cc1,fold change (FC),[4],0.8
